MPTP inh: blocks calcium-induced mitochondrial swelling | isolated mouse mitochondria, Ca2+ swelling absorbance, 30 min | inhibition, % at 10 µM | hit rate 1.4% among 360,000 | AID 602449;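 active means inhibition of 50% or more, scaled per plate between neutral and stimulator controls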;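 further: 0% = DMSO wells given calcium and 100% = 1 mM EGTA wells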
TbMetRS inhib: Trypanosoma brucei MetRS inhibition | purified T. brucei MetRS, ATP depletion, Kinase-Glo luminescence | inhibition, % at 11.9 µM | hit rate 0.4% among 360,000 | AID 624268;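 active means inhibition above a per-plate cutoff of the control wells' mean inhibition plus 3 SD, cut at about 5.5% in these data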;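 further: 0% = DMSO wells median and 100% = median of wells with control inhibitor compound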
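Test system – parasite MetRS enzyme · Reagent – substrates ATP, L-methionine and bulk Escherichia coli tRNA · Doses – 11.9 µM compound single dose, 0.9% DMSO · Times – 15 min enzyme-compound preincubation, 2 h reaction, 10 min detection, 25 °C · Signal – Kinase-Glo luminescence, ATP depletion format · Controls – DMSO-only wells as low control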
EBV gp42 block: EBV gp42 inhibition; hit rate 0.42% among 220,000; Fluorescence polarization binding assay, mP read-out; Q1HVG2; inhibition, % (tested at 21.74 µM); AID 1085; in the data active means inhibition above about 50%
Target sequence (Q1HVG2 whole entry, looked up): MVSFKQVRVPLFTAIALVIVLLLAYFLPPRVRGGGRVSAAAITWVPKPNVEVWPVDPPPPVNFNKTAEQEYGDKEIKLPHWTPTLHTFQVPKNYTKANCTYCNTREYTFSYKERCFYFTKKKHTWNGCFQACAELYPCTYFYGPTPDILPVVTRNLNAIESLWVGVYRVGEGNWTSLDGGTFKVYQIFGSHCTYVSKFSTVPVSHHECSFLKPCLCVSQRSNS
CHOP inhibitor: CHOP inhibition in unfolded protein response. inhibition, % at 10 µM. hit rate 3.8% among 220,000. CHO-K1 CHOP-promoter luciferase, tunicamycin-induced, 15-18 h;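 active means compounds that reduced the stress-induced luciferase reporter signal by more than about 70% of percent inhibition, limit read from the data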;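 further: 0% = tunicamycin plus vehicle and 100% = wells without tunicamycin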
WT yeast gro inh: growth inhibition of WT yeast, mitochondrial fusion screen; mitochondrial fusion phenotypic screen, WT strain; inhibition, % at 10 µM; hit rate 2.1% among 190,000; in the data active means inhibition above about 58%; tested in S. cerevisiae
GRIN3A LBD mod: modulators (binders) of human NR3A ligand-binding domain; NR3A LBD differential scanning fluorimetry, Tm shift; 0% = protein alone, 100% = glycine-bound protein; Tm shift relative to glycine control, % at 25 µM; hit rate 2.5% among 340,000; AID 1259313;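 active means melting temperature shift of at least 10% of the positive control shift, at one fixed dose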
CHOP inh conf: confirmation of CHOP induction inhibitors; CHO-CHOP promoter luciferase reporter, tunicamycin-induced, luminescence; shares compounds with CHOP inhibitor; AID 504437; inhibition, % at 10 µM; hit rate 45% among 2,100;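 active means mean of three repeat readings of reporter signal inhibition above a set limit, cut at about 70% in these data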;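 further: 0% = tunicamycin plus vehicle and 100% = wells lacking tunicamycin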
* marks the source's active call; other numbers are inactive results; / = no result shown. The list is not random: actives were taken first. Their share in the collection is about 6.4%.

SMILES	MPTP inh	TbMetRS inhib	EBV gp42 block	CHOP inhibitor	WT yeast gro inh	GRIN3A LBD mod	CHOP inh conf
CC1C/C(=C/c2ccncc2)C(=O)/C(=C/c2ccncc2)C1 (stereo not given)	12	0	0	99*	77*	1	-59
COc1cccc(OCCSc2nc(C)c(Cc3ccccc3)c(=O)[nH]2)c1	2	-1	-10	99*	0	-2	-76
COc1oc(-c2ccc(Cl)cc2)nc1C(F)(F)F	0	0	4	103*	-16	1	71*
Cc1cc(C)c(C)c(OCc2nc(-c3cccnc3)no2)c1	7	0	-14	97*	-3	2	35
CC1(C)Cc2c(c(-c3ccccc3)nc(N3CCOCC3)c2C(N)=O)CO1	-3	-1	-9	7	-8	1	/
CCC(C)(C(=O)NC1CCCC1)N(C(C)=O)c1ccc(C)cc1 (stereo not given)	-1	-1	11	-4	-7	-1	/
Cc1nn(-c2ccc(C(F)(F)F)cn2)c(C)c1Oc1ccccc1O	3	0	1	100*	9	-7	102*
Cc1cc(C)c(S(=O)(=O)NCCn2ccc3ccccc32)c(C)c1	2	1	4	107*	-19	-2	24
CCOC(=O)c1ccc(N2C(=O)CC(N3CCC(O)(c4ccc(Cl)cc4)CC3)C2=O)cc1 (stereo not given)	5	0	1	36	7	-1	/
Cc1nnc(SCC(=O)N2CC(C)OC(C)C2)n1-c1ccccc1 (stereo not given)	0	0	/	/	/	-1	/
Cc1nc2c(=O)n(C)c(=O)n(C)c2nc1Cl	5	0	0	109*	58*	1	118*
CC(C)=CCc1c(O)c(CC=C(C)C)c2c(c1O)C(=O)CC(c1ccc(O)cc1)O2 (stereo not given)	0	0	-15	101*	91*	15*	73*
CN(c1ccccc1)c1ccc(/C=C/[N+](=O)[O-])cc1	-1	0	-7	110*	81	16*	-96
O=C(NNc1ccc(C2CCCCC2)cc1)C(O)(c1ccccc1)c1cccs1 (stereo not given)	1	-1	1	106*	89*	4	-3
COc1ccccc1N1CCN(C(=O)C(C)N(c2ccc(C)c(C)c2)S(C)(=O)=O)CC1 (stereo not given)	-1	-1	-13	33	16	0	/
CC(C)(C)OC(=O)NCCc1nnc(S(=O)(=O)Cc2ccc(Cl)cc2Cl)o1	-1	-1	-15	106*	-2	0	129*
COC(=O)c1ccccc1NCC(=O)c1ccc(OC)cc1	0	0	/	/	/	0	/
COc1ccc2c(c1)c1ccc3c(c1n2C)C(=O)C=CC3=O	4	-1	-5	104*	/	-5	41
O=C(CSc1nc(-c2ccccc2)c(-c2ccccc2)[nH]1)Nc1ccc2c(c1)OCO2	-2	0	-11	102*	-3	13*	19
Cc1cccc(N/N=C(\C=N\N)C(=O)c2ccc(Br)cc2)c1	/	/	-7	103*	77*	/	35
Cc1ccc(NC(=O)c2ccccc2O)cc1	1	0	2	14	56	-6	/
CC(C)c1nnc(NC(=O)c2c(O)c3cccc4c3n(c2=O)CCC4)s1	2	1	19	104*	6	-1	109*
Cc1cccc(/N=C/c2c(O)ccc3oc4c(c23)CCCC4)n1	-1	0	-15	21	6	-1	/
O=C(CCc1nc2ccccc2c(=O)[nH]1)Nc1cc(C(F)(F)F)ccc1N1CCOCC1	0	1	/	/	/	-1	/
CCCC(=NCc1ccccc1)C1=C(O)C(C(=O)OC)C(C)(C)CC1=O (stereo not given)	-1	0	-5	21	1	1	/
Cc1ccc(CNC(=O)CCS(=O)(=O)c2cc3c(cc2Cl)NC(=O)CO3)o1	-1	0	/	/	/	0	/
O=C(Nc1ccc2c(c1)OCO2)c1cc2ncc(Br)cn2n1	-1	-1	3	3	-8	-2	/
COc1ccccc1-c1cc(C(F)(F)F)nc(S(=O)(=O)CCCC(=O)NCc2ccc(F)cc2)n1	-1	0	-19	100*	-17	-3	-95

Screening data: PubChem BioAssay, several laboratories
